From ChEMBL document CHEMBL1140861, “Short antisense oligonucleotides with novel 2'-4' conformationaly restricted nucleoside analogues show improved potency without increased toxicity in animals” (J Med Chem, 2009)
Active and inactive are the calls of the source. No cut-off for these calls is given here.

Tests used:
Mus musculus [1] = assay: Hepatotoxicity in BALB/c mouse assessed as increase in liver ALT level at 35 mg/kg, ip after 72 hrs; assay type: toxicity, organism-based; parameters: dose 35 mg/kg, route intraperitoneal; details: in vivo
Summary of the method: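 Single ip injection of 35 mg/kg ASO into male Balb/c mice, 6 weeks old, n = 4 per group, saline control; sacrificed 72 h after dosing and ALT recorded; ANOVA with Tukey's post hoc test.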

Mus musculus [2] = assay: Toxicity in BALB/c mouse assessed as reduction in body weight at 4.7 mg/kg, ip administered twice a week for 3 weeks measured after 72 hrs of last dose; assay type: organism-based; parameters: dose 4.7 mg/kg, route intraperitoneal; details: in vivo
Summary of the method: (§1)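 Male Balb/c mice, 6 weeks old, dosed ip twice weekly for 3 weeks at 0.5, 1.5, 4.7 and 15 mg/kg (two ASOs) or 0.7, 2.3, 7.2 and 23 mg/kg (MOE control); sacrificed 72 h after last dose; ALT, liver PTEN mRNA, liver and spleen weights and body weight gain assessed; ED50 derived; errors as sd.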

Mus musculus [3] = species: Mus musculus; assay: Binding affinity to mouse PTEN mRNA assessed as melting temperature
Summary of the method: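 Tm of ASO–RNA duplex, i.e. melting temperature of the ASO hybridised to its complementary RNA.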

bEND = assay: Reduction in mouse PTEN mRNA level expressed in mouse bEND cells; assay type: functional, cell-based
Summary of the method: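 bEND mouse brain endothelial cells transfected with ASO using lipofectin; PTEN mRNA reduction measured over a dose range; IC50 taken from dose-response curves.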

Mus musculus [4] = assay: Reduction of PTEN mRNA level in ip dosed BALB/c mouse liver after 72 hrs; assay type: functional
Mus musculus [5] = assay: Toxicity in BALB/c mouse assessed as reduction in body weight at 15 mg/kg, ip administered twice a week for 3 weeks measured after 72 hrs of last dose; assay type: organism-based; parameters: dose 15 mg/kg, route intraperitoneal; details: in vivo; summary of the method: as §1
Mus musculus [6] = assay: Hepatotoxicity in BALB/c mouse assessed as increase in liver ALT level at 15 mg/kg, ip administered twice a week for 3 weeks measured after 72 hrs of last dose; assay type: toxicity, organism-based; parameters: dose 15 mg/kg, route intraperitoneal; details: in vivo; summary of the method: as §1
Mus musculus [7] = assay: Hepatotoxicity in BALB/c mouse assessed as increase in liver ALT level at 4.7 mg/kg, ip administered twice a week for 3 weeks measured after 72 hrs of last dose; assay type: toxicity, organism-based; parameters: dose 4.7 mg/kg, route intraperitoneal; details: in vivo; summary of the method: as §1
Mus musculus [8] = assay: Toxicity in BALB/c mouse assessed as reduction in body weight at 0.5 mg/kg, ip administered twice a week for 3 weeks measured after 72 hrs of last dose; assay type: organism-based; parameters: dose 0.5 mg/kg, route intraperitoneal; details: in vivo; summary of the method: as §1
Mus musculus [9] = assay: Reduction of PTEN level in ip dosed BALB/c mouse liver at 37 mg/kg by Western blot analysis; assay type: functional, organism-based; parameters: dose 37 mg/kg
Mus musculus [10] = assay: Metabolic stability in BALB/c mouse liver assessed as antisense oligonucleotide level at 18 mg/kg; assay type: ADME, organism-based; parameters: dose 18 mg/kg; details: in vivo
Mus musculus [11] = assay: Toxicity in BALB/c mouse assessed as reduction in body weight at 1.5 mg/kg, ip administered twice a week for 3 weeks measured after 72 hrs of last dose; assay type: organism-based; parameters: dose 1.5 mg/kg, route intraperitoneal; details: in vivo; summary of the method: as §1
Mus musculus [12] = assay: Hepatotoxicity in BALB/c mouse assessed as increase in liver ALT level at 1.5 mg/kg, ip administered twice a week for 3 weeks measured after 72 hrs of last dose; assay type: toxicity, organism-based; parameters: dose 1.5 mg/kg, route intraperitoneal; details: in vivo; summary of the method: as §1
Mus musculus [13] = assay: Hepatotoxicity in BALB/c mouse assessed as increase in liver ALT level at 0.5 mg/kg, ip administered twice a week for 3 weeks measured after 72 hrs of last dose; assay type: toxicity, organism-based; parameters: dose 0.5 mg/kg, route intraperitoneal; details: in vivo; summary of the method: as §1

| Tm (Mus musculus [3]) [°C] | IC50 (bEND) [nM] | SMILES | Activity (Mus musculus [1]) | ED50 (Mus musculus [4]) [mg/kg] | also measured |
| --- | --- | --- | --- | --- | --- |
| 58.9 | 10.3 | Cc1cn([C@@H]2O[C@@]3(COP(O)(=S)O[C@H]4[C@H]5O[C@H](C)[C@]4(COP(O)(=S)O[C@H]4C[C@H](n6cc(C)c(=O)[nH]c6=O)O[C@@H]4COP(O)(=S)O[C@H]4[C@@H](O)[C@H](n6cnc7c6N=CNC7N)O[C@@H]4COP(O)(=S)O[C@H]4[C@@H](O)[C@H](n6cnc7c(=O)[nH]c(N)nc76)O[C@@H]4COP(O)(=S)O[C@H]4[C@@H](O)[C@H](n6ccc(N)nc6=O)O[C@@H]4COP(O)(=S)O[C@H]4[C@@H](O)[C@H](n6cnc7c(N)ncnc76)O[C@@H]4COP(O)(=S)O[C@H]4[C@@H](O)[C@H](n6ccc(N)nc6=O)O[C@@H]4COP(O)(=S)O[C@H]4[C@@H](O)[C@H](n6cc(C)c(=O)[nH]c6=O)O[C@@H]4COP(O)(=S)O[C@H]4[C@@H](O)[C@H](n6cnc7c(=O)[nH]c(N)nc76)O[C@@H]4COP(O)(=S)O[C@H]4[C@@H](O)[C@H](n6cnc7c(=O)[nH]c(N)nc76)O[C@@H]4COP(O)(=S)O[C@H]4[C@@H](O)[C@H](n6ccc(N)nc6=O)O[C@@H]4COP(O)(=S)O[C@H]4[C@H]6O[C@H](C)[C@]4(COP(O)(=S)O[C@H]4[C@H]7O[C@H](C)[C@]4(CO)O[C@H]7n4ccc(=O)[nH]c4=O)O[C@H]6n4cc(C)c(N)nc4=O)O[C@H]5n4ccc(=O)[nH]c4=O)[C@@H](C)O[C@@H]2[C@@H]3O)c(=O)nc1N (stereo partly specified) | – | 13 | Activity (Mus musculus [2]): Toxic; Activity (Mus musculus [5]): Toxic; Activity (Mus musculus [6]): Toxic; Activity (Mus musculus [7]): Toxic; Activity (Mus musculus [8]): Toxic; Activity (Mus musculus [9]): Active; Stability (Mus musculus [10]): 25 µg/g; Activity (Mus musculus [11]): Toxic; Activity (Mus musculus [12]): Toxic; Activity (Mus musculus [13]): Toxic |
| 56.9 | 6 | COC[C@H]1O[C@H]2[C@H](n3cc(C)c(N)nc3=O)O[C@]1(COP(O)(=S)O[C@H]1[C@H]3O[C@H](COC)[C@]1(COP(O)(=S)O[C@H]1C[C@H](n4cc(C)c(=O)[nH]c4=O)O[C@@H]1COP(O)(=S)O[C@H]1[C@@H](O)[C@H](n4cnc5c4N=CNC5N)O[C@@H]1COP(O)(=S)O[C@H]1[C@@H](O)[C@H](n4cnc5c(=O)[nH]c(N)nc54)O[C@@H]1COP(O)(=S)O[C@H]1[C@@H](O)[C@H](n4ccc(N)nc4=O)O[C@@H]1COP(O)(=S)O[C@H]1[C@@H](O)[C@H](n4cnc5c(N)ncnc54)O[C@@H]1COP(O)(=S)O[C@H]1[C@@H](O)[C@H](n4ccc(N)nc4=O)O[C@@H]1COP(O)(=S)O[C@H]1C[C@H](n4cc(C)c(=O)[nH]c4=O)O[C@@H]1COP(O)(=S)O[C@H]1[C@@H](O)[C@H](n4cnc5c(=O)[nH]c(N)nc54)O[C@@H]1COP(O)(=S)O[C@H]1[C@@H](O)[C@H](n4cnc5c(=O)[nH]c(N)nc54)O[C@@H]1COP(O)(=S)O[C@H]1[C@@H](O)[C@H](n4ccc(N)nc4=O)O[C@@H]1COP(O)(=S)O[C@H]1[C@H]4O[C@H](COC)[C@]1(COP(O)(=S)O[C@H]1[C@H]5O[C@H](COC)[C@]1(CO)O[C@H]5n1ccc(=O)[nH]c1=O)O[C@H]4n1cc(C)c(N)nc1=O)O[C@H]3n1ccc(=O)[nH]c1=O)[C@H]2O (stereo partly specified) | – | 29 | – |

More lines, now with the values behind:

| SMILES | Tm (Mus musculus [3]) [°C] | IC50 (bEND) [nM] | Activity (Mus musculus [1]) | ED50 (Mus musculus [4]) [mg/kg] | also measured |
| --- | --- | --- | --- | --- | --- |
| COC[C@@H]1O[C@H]2[C@H](n3ccc(=O)[nH]c3=O)O[C@]1(COP(O)(=S)O[C@@H]1[C@H]3O[C@H](COC)[C@]1(COP(O)(=S)OC[C@H]1O[C@@H](n4cnc5c(N)ncnc54)[C@H](O)[C@@H]1OP(O)(=S)OC[C@H]1O[C@@H](n4cc(C)c(=O)[nH]c4=O)[C@H](O)[C@@H]1OP(O)(=S)OC[C@H]1O[C@@H](n4cnc5c(=O)[nH]c(N)nc54)[C@H](O)[C@@H]1OP(O)(=S)OC[C@H]1O[C@@H](n4cnc5c(=O)[nH]c(N)nc54)[C@H](O)[C@@H]1OP(O)(=S)OC[C@H]1O[C@@H](n4ccc(N)nc4=O)[C@H](O)[C@@H]1OP(O)(=S)OC[C@H]1O[C@@H](n4cc(C)c(=O)[nH]c4=O)[C@H](O)[C@@H]1OP(O)(=S)OC[C@H]1O[C@@H](n4cnc5c(=O)[nH]c(N)nc54)[C@H](O)[C@@H]1OP(O)(=S)OC[C@H]1O[C@@H](n4ccc(N)nc4=O)[C@H](O)[C@@H]1OP(O)(=S)OC[C@H]1O[C@@H](n4cnc5c(N)ncnc54)[C@H](O)[C@@H]1OP(O)(=S)OC[C@H]1O[C@@H](n4cnc5c(=O)[nH]c(N)nc54)[C@H](O)[C@@H]1OP(O)(=S)OC[C@]14O[C@@H](n5ccc(N)nc5=O)[C@H](O[C@H]1COC)[C@@H]4OP(O)(=S)OC[C@]14O[C@@H](n5ccc(=O)[nH]c5=O)[C@H](O[C@H]1COC)[C@@H]4O)O[C@H]3n1ccc(N)nc1=O)[C@H]2O (stereo partly specified) | – | – | Non-toxic | – | – |
| COC[C@H]1O[C@H]2[C@H](n3ccc(=O)[nH]c3=O)O[C@]1(COP(O)(=S)O[C@H]1[C@H]3O[C@H](COC)[C@]1(COP(O)(=S)OC[C@H]1O[C@@H](n4cnc5c(N)ncnc54)[C@H](O)[C@@H]1OP(O)(=S)OC[C@H]1O[C@@H](n4cc(C)c(=O)[nH]c4=O)[C@H](O)[C@@H]1OP(O)(=S)OC[C@H]1O[C@@H](n4cnc5c(=O)[nH]c(N)nc54)[C@H](O)[C@@H]1OP(O)(=S)OC[C@H]1O[C@@H](n4cnc5c(=O)[nH]c(N)nc54)[C@H](O)[C@@H]1OP(O)(=S)OC[C@H]1O[C@@H](n4ccc(N)nc4=O)[C@H](O)[C@@H]1OP(O)(=S)OC[C@H]1O[C@@H](n4cc(C)c(=O)[nH]c4=O)[C@H](O)[C@@H]1OP(O)(=S)OC[C@H]1O[C@@H](n4cnc5c(=O)[nH]c(N)nc54)[C@H](O)[C@@H]1OP(O)(=S)OC[C@H]1O[C@@H](n4ccc(N)nc4=O)[C@H](O)[C@@H]1OP(O)(=S)OC[C@H]1O[C@@H](n4cnc5c(N)ncnc54)[C@H](O)[C@@H]1OP(O)(=S)OC[C@H]1O[C@@H](n4cnc5c(=O)[nH]c(N)nc54)[C@H](O)[C@@H]1OP(O)(=S)OC[C@]14O[C@@H](n5ccc(N)nc5=O)[C@H](O[C@@H]1COC)[C@@H]4OP(O)(=S)OC[C@]14O[C@@H](n5ccc(=O)[nH]c5=O)[C@H](O[C@@H]1COC)[C@@H]4O)O[C@H]3n1ccc(N)nc1=O)[C@H]2O (stereo partly specified) | – | – | Non-toxic | – | – |
| COCCO[C@@H]1[C@H](O)[C@@H](COP(O)(=S)O[C@H]2[C@@H](OCCOC)[C@H](n3ccc(=O)[nH]c3=O)O[C@@H]2COP(O)(=S)O[C@H]2C[C@H](n3cc(C)c(=O)[nH]c3=O)O[C@@H]2COP(O)(=S)O[C@H]2[C@@H](O)[C@H](n3cnc4c3N=CNC4N)O[C@@H]2COP(O)(=S)O[C@H]2[C@@H](O)[C@H](n3cnc4c(=O)[nH]c(N)nc43)O[C@@H]2COP(O)(=S)O[C@H]2[C@@H](O)[C@H](n3ccc(N)nc3=O)O[C@@H]2COP(O)(=S)O[C@H]2[C@@H](O)[C@H](n3cnc4c(N)ncnc43)O[C@@H]2COP(O)(=S)O[C@H]2[C@@H](O)[C@H](n3ccc(N)nc3=O)O[C@@H]2COP(O)(=S)O[C@H]2[C@@H](O)[C@H](n3cc(C)c(=O)[nH]c3=O)O[C@@H]2COP(O)(=S)O[C@H]2[C@@H](O)[C@H](n3cnc4c(=O)[nH]c(N)nc43)O[C@@H]2COP(O)(=S)O[C@H]2[C@@H](O)[C@H](n3cnc4c(=O)[nH]c(N)nc43)O[C@@H]2COP(O)(=S)O[C@H]2[C@@H](O)[C@H](n3ccc(N)nc3=O)O[C@@H]2COP(O)(=S)O[C@H]2[C@@H](OCCOC)[C@H](n3cc(C)c(N)nc3=O)O[C@@H]2COP(O)(=S)O[C@H]2[C@@H](OCCOC)[C@H](n3ccc(=O)[nH]c3=O)O[C@@H]2COP(=O)(O)O)O[C@H]1n1cc(C)c(N)nc1=O (stereo partly specified) | 50.8 | > 20 | – | > 45 | – |
